Like-named read-outs stand apart in the source and are kept apart here.
Key:
[1] = Safety assessment; type: in vivo, Japanese subjects (human); details: single oral 150 mg
Method in brief: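 After an overnight fast, a single oral 150 mg tablet was given. Monitoring covered TEAEs, supine BP and pulse, axillary temperature, haematology, biochemistry, urinalysis and 12-lead ECG up to 7 days post-dose, with follow-up 7 (± 2) days after discharge. TEAEs were coded in MedDRA v17.1. The investigator assigned causality and graded severity by CTCAE v4.0.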

[2] = type: in vivo, Japanese subjects (human); details: single oral 150 mg; for Tmax: both, human, plasma, po, 150 mg, median tmax
Method in brief: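 Renal groups by eGFR from the Japanese creatinine equation. Overnight-fasted subjects received one 150 mg tablet with 150 mL water on Day 1 morning, with no water from 1 h before to 1 h after. Blood was drawn predose, then 0.25–12 h and at 24, 36, 48, 60 and 72 h. Plasma (25 µL) was assayed by validated LC–MS/MS (LLOQ 0.25 ng/mL; linear 0.25–500 ng/mL). AUCinf was regressed on eGFR as a fixed effect.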

[3] = cited from earlier work; for mean urinary excretion: healthy volunteers
[4] = cited from earlier work

| SMILES | death, serious TEAE or TEAE leading to withdrawal of treatment ([1]; all 31 subjects) | ECG results ([1]; all subjects, day of admission and post-dose time points) | intensity of TEAEs ([1]; both TEAEs (headache, ALT increased)) | vital sign measurements, mean changes from baseline [1] | Tmax ([2]; across the renal function groups, fasting conditions) [h] | Tmax ([2]; renal impairment groups, fasting) [h] | linear regression of AUCinf, CL/F and eGFR across the renal function groups [2] | mean urinary excretion ([3]; after 2 weeks of multiple dosing) | median tmax ([3]; healthy subjects, fed conditions) [h] | mean urinary excretion ([3]; single oral dose) | AUC increase compared with subjects with normal renal function ([4]; mild renal impairment) [fold] | Cmax increase compared with subjects with normal renal function ([4]; mild renal impairment) [fold] | AUC increase compared with subjects with normal renal function ([4]; moderate renal impairment) [fold] | Cmax increase compared with subjects with normal renal function ([4]; moderate renal impairment) [fold] | AUC increase compared with subjects with normal renal function ([4]; severe renal impairment) [fold] | Cmax increase compared with subjects with normal renal function ([4]; severe renal impairment) [fold] |
| --- | --- | --- | --- | --- | --- | --- | --- | --- | --- | --- | --- | --- | --- | --- | --- | --- |
| NC(=O)c1cnc2[nH]ccc2c1N[C@@H]1[C@@H]2CC3C[C@H]1C[C@@](O)(C3)C2 [Peficitinib] | No death, serious TEAE or TEAE leading to withdrawal of treatment was reported | normal | mild | No clinically significant mean changes from baseline | 1.5 to 1.75 | 1.5 | no statistically significant slopes | 15–17% | 4 | 9–15 % of dose |  |  |  |  |  |  |
| CCS(=O)(=O)N1CC(CC#N)(n2cc(-c3ncnc4[nH]ccc34)cn2)C1 [baricitinib] |  |  |  |  |  |  |  |  |  |  | 1.41 | 1.16 | 2.22 | 1.46 | 4.05 | 1.40 |

— article PMC6989572 (Clinical Drug Investigation, 2019)
